Calls of active or inactive are those of the source. The rule behind the calls is not given here.

The text below walks through data of ChEMBL document CHEMBL1921787, “Synthesis and antihepatotoxic activity of 5-(2,3-dihydro-1,4-benzodioxane-6-yl)-3-substituted-phenyl-4,5-dihydro-1H-pyrazole derivatives” (2011).

Test [1] relates to Rattus norvegicus. Put plainly: Antihepatotoxic activity against CCl4-induced liver damage in rat assessed as decrease in serum SGPT level at 10 mg/kg, po by calorimetric assay (reference value: 85.27 +/- 2.05 IU/L). It counts as functional.
For test [2], the system named is Rattus norvegicus. Put plainly: Antihepatotoxic effect against CCl4-induced liver damage in rat assessed as appearance of visible central vein at 10 mg/kg, po by microscopic examination-based histopathological analysis. More on the design: dose 10 mg/kg. In kind it is functional, organism-based. The procedure, abridged: (§1)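 Livers taken from Wistar rats (n = 5 per group) dosed with CCl4 1.5 ml/kg p.o. plus agents at 10 mg/kg p.o.; silymarin reference and normal controls included. Liver sections examined microscopically and scored descriptively for necrosis, inflammation, sinusoidal dilatation, central vein appearance, cytoplasmic staining, parenchyma and vascular change.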

Test [3] relates to Rattus norvegicus. As to the kind of experiment: Antihepatotoxic effect against CCl4-induced liver damage in rat assessed as appearance of mild dilution of sinusoidal spaces at 10 mg/kg, po by microscopic examination-based histopathological analysis. The conditions noted are these: Sinusoidal space. More on the design: dose 10 mg/kg. In kind it is functional, organism-based. The procedure, abridged: as §1

Test [4] has as its system Rattus norvegicus. Put plainly: Antihepatotoxic activity against CCl4-induced liver damage in rat assessed as decrease in serum SGOT level at 10 mg/kg, po by calorimetric assay (reference value: 74.52 +/- 0.695 IU/L). In kind it is functional.
Test [5] concerns Rattus norvegicus. Put plainly: Antihepatotoxic activity against CCl4-induced liver damage in rat assessed as increase in total protein level at 10 mg/kg, po (reference value: 3.54 +/- 0.67 g/dl). In kind it is functional.
Test [6] relates to Rattus norvegicus. Put plainly: Antihepatotoxic effect against CCl4-induced liver damage in rat assessed as appearance of uniformly stained cytoplasm at 10 mg/kg, po by microscopic examination-based histopathological analysis. It counts as functional, organism-based. The arrangement: dose 10 mg/kg. Summed up:
as §1

Test [7] relates to Rattus norvegicus. Put plainly: Antihepatotoxic activity against CCl4-induced liver damage in rat assessed as decrease in ALP level at 10 mg/kg, po after 1 hr by photoelectric reading analysis (reference value: 66.157 +/- 2.886 KA). It counts as functional.
For test [8], the system named is Rattus norvegicus. Put plainly: Antihepatotoxic effect against CCl4-induced liver damage in rat assessed as absence of necrosis at 10 mg/kg, po by microscopic examination-based histopathological analysis. In kind it is functional, organism-based. The arrangement: dose 10 mg/kg. Summed up:
as §1

In test [9] the test system is Rattus norvegicus. As to the kind of experiment: Antihepatotoxic effect against CCl4-induced liver damage in rat assessed as appearance of normal parenchyma at 10 mg/kg, po by microscopic examination-based histopathological analysis. In kind it is functional, organism-based. More on the design: dose 10 mg/kg. Summed up:
as §1

Test [10] relates to Rattus norvegicus. Put plainly: Antihepatotoxic effect against CCl4-induced liver damage in rat assessed as appearance of moderate sinusoidal dilution at 10 mg/kg, po by microscopic examination-based histopathological analysis. In kind it is functional, organism-based. More on the design: dose 10 mg/kg. The procedure, abridged:
as §1

Test [11] deals with Rattus norvegicus. As to the kind of experiment: Antihepatotoxic effect against CCl4-induced liver damage in rat assessed as fine vascular changes in hepatocytes at 10 mg/kg, po by microscopic examination-based histopathological analysis. The arrangement: dose 10 mg/kg. In kind it is functional, organism-based. The conditions noted are these: Hepatocyte. The procedure, abridged: as §1

Test [12] has as its system Rattus norvegicus. As to the kind of experiment: Antihepatotoxic effect against CCl4-induced liver damage in rat assessed as appearance of moderate sinusoidal dilution around central vein at 10 mg/kg, po by microscopic examination-based histopathological analysis. In kind it is functional, organism-based. More on the design: dose 10 mg/kg. The procedure, abridged:
as §1

The test system of test [13] is Rattus norvegicus. As to the kind of experiment: Antihepatotoxic effect against CCl4-induced liver damage in rat assessed as appearance of little dilution at 10 mg/kg, po by microscopic examination-based histopathological analysis. It counts as functional, organism-based. More on the design: dose 10 mg/kg. Summed up:
as §1

In test [14] the test system is Rattus norvegicus. Put plainly: Antihepatotoxic effect against CCl4-induced liver damage in rat assessed as appearance of clear central vein at 10 mg/kg, po by microscopic examination-based histopathological analysis. In kind it is functional, organism-based. The arrangement: dose 10 mg/kg. The procedure, abridged:
as §1

The test system of test [15] is Rattus norvegicus. As to the kind of experiment: Antihepatotoxic effect against CCl4-induced liver damage in rat assessed as appearance of sinusoidal dilution in centrizonal area at 10 mg/kg, po by microscopic examination-based histopathological analysis. In kind it is functional, organism-based. The arrangement: dose 10 mg/kg. Summed up: as §1

On to SILYMARIN, for which the Activity came out at 61.3 IU/L in [1], 56.2 IU/L in test [4], 4.2 g/dL in test [5] and 48.6 KA in test [7]. Further, the result in [2], in test [3], in [6] and in [8] was Active.
With `Oc1ccc(C2=NNC(c3ccc4c(c3)OCCO4)C2)c(O)c1` (stereo not drawn), the Activity came to 62.09 IU/L in test [1], 58.57 IU/L in test [4], 3.82 g/dL in test [5] and 58.22 KA in [7]. Also, the result in [9] and in test [10] was Active.
With `c1ccc(C2=NNC(c3ccc4c(c3)OCCO4)C2)cc1` (stereo not drawn), the Activity in test [1] turned out to be 65 IU/L; in [4], 62.85 IU/L; in test [5], 4.04 g/dL; in test [7], 53.14 KA. The outcome in [11] and in [12] was Active.
With `Clc1ccc(C2=NNC(c3ccc4c(c3)OCCO4)C2)cc1` (stereo not drawn), the Activity in [1] came to 65.81 IU/L; in test [4] it was 63.42 IU/L; in test [5], 3.91 g/dL; in test [7], 46.06 KA. For the same molecule, the outcome in [11] and in test [12] was Active.
For `Cc1cccc(C2=NNC(c3ccc4c(c3)OCCO4)C2)c1` (stereo not drawn), the Activity is 64.13 IU/L in test [1], 64.85 IU/L in test [4], 3.98 g/dL in test [5] and 55.74 KA in test [7]. In addition, the outcome in test [13] and in [14] was Active.
For `COc1ccc(C2=NNC(c3ccc4c(c3)OCCO4)C2)cc1OC` (stereo not drawn), the Activity in [1] is 64.95 IU/L; in test [4], 58.85 IU/L; in [5] it was 3.82 g/dL; in test [7], 49.48 KA. Moreover, the outcome in test [15] and in test [9] was Active.
